The text below walks through data of ChEMBL document CHEMBL1123134, “Diterpenoid sweeteners. Synthesis and sensory evaluation of stevioside analogues with improved organoleptic properties” (1985).

Holding throughout (type): functional
The species named for assay [1] is Homo sapiens. Description: Sensory evaluation was done for sweetness at a concentration of 634 p.p.m. against compound potency calculated on weight basis. Summed up: (§1)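 Sweetness tasted in solutions held near pH ~7, so carboxylic acids are ionized. Potency is reported two ways: on a weight basis (Pw) and on a molar basis (Pm).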
The species entered for assay [2] is Homo sapiens. Description: Sensory evaluation was done at a concentration of 634 p.p.m. against other properties. Summed up: (§2)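 Aqueous sample solutions were tasted at about pH 7, so carboxylic acids were in ionized form.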
The species entered for assay [3] is Homo sapiens. Description: Sensory evaluation was done for sweetness at a concentration of 634 p.p.m. against compound potency calculated on a molar basis. In a few lines:
as §1

Assay [4] is filed under the species Homo sapiens. Description: Sensory evaluation was done at a concentration of 634 p.p.m. against property of sweetness. In a few lines: as §2
Assay [5] is filed under the species Homo sapiens. Description: Sensory evaluation was done at a concentration of 634 p.p.m. against property of bitterness. Summed up: as §2
Assay [6] is filed under the species Homo sapiens. Description: Sensory evaluation was done for sweetness at a concentration of 634 p.p.m. against sample intensity relative to 10% sucrose. In a few lines:
as §1

The species named for assay [7] is Homo sapiens. Description: Sensory evaluation was done at a concentration of 250 p.p.m. against property of sweetness. In a few lines:
as §2

The species entered for assay [8] is Homo sapiens. Description: Sensory evaluation was done for sweetness at a concentration of 250 p.p.m. against sample intensity relative to 10% sucrose. Summed up:
as §1

The species named for assay [9] is Homo sapiens. Description: Sensory evaluation was done for sweetness at a concentration of 250 p.p.m. against compound potency calculated on a molar basis. In a few lines:
as §1

The species entered for assay [10] is Homo sapiens. Description: Sensory evaluation was done for sweetness at a concentration of 250 p.p.m. against compound potency calculated on weight basis. Summed up: as §1
The species entered for assay [11] is Homo sapiens. Description: Sensory evaluation was done at a concentration of 250 p.p.m. against other properties. Summed up:
as §2

Assay [12] is filed under the species Homo sapiens. Description: Sensory evaluation was done at a concentration of 250 p.p.m. against property of bitterness. Summed up:
as §2

The species entered for assay [13] is Homo sapiens. Description: Sensory evaluation was done for sweetness at a concentration of 100000 p.p.m. against compound potency calculated on weight basis. Summed up:
(§3)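 Solutions were tasted at about pH 7. Sweetness potency was expressed two ways: Pw, calculated on a weight basis, and Pm, calculated on a molar basis.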

The species named for assay [14] is Homo sapiens. Description: Sensory evaluation was done for sweetness at a concentration of 100000 p.p.m. against compound potency calculated on a molar basis. In a few lines:
as §3

The species named for assay [15] is Homo sapiens. Description: Sensory evaluation was done at a concentration of 100000 p.p.m. against property of bitterness. Summed up:
as §2

The species entered for assay [16] is Homo sapiens. Description: Sensory evaluation was done for sweetness at a concentration of 100000 p.p.m. against sample intensity relative to 10% sucrose. Summed up: as §1
The species entered for assay [17] is Homo sapiens. Description: Sensory evaluation was done at a concentration of 100000 p.p.m. against other properties. In a few lines:
as §2

Assay [18] is filed under the species Homo sapiens. Description: Sensory evaluation was done at a concentration of 100000 p.p.m. against property of sweetness. In a few lines: as §2

Take `C=C1C[C@@]23CC[C@H]4[C@@](C)(CCC[C@@]4(C)C(=O)OCC(=O)O)[C@@H]2CC[C@]1(O[C@@H]1O[C@@H](CO)[C@@H](O)[C@H](O)[C@@H]1O[C@@H]1O[C@@H](CO)[C@@H](O)[C@H](O)[C@@H]1O)C3`: in the assay filed under Homo sapiens [1], the Pw is given as 140. For the same compound, the Sensory evaluation in the assay filed under Homo sapiens [2] is recorded as 1; in the assay filed under Homo sapiens [4], 80; in the assay filed under Homo sapiens [5], 19. For the same compound, in the assay listed under Homo sapiens [3], the Pm is reported as 310. This compound also gave an Ip in the assay listed under Homo sapiens [6] of 0.9.
In the case of `COc1ccc(CCC(=O)c2c(O)cc(O[C@@H]3O[C@H](CO)[C@@H](O)[C@H](O)[C@H]3O[C@@H]3O[C@@H](C)[C@H](O)[C@@H](O)[C@H]3O)cc2O)cc1O` [NEOHESPERIDIN DIHYDROCHALCONE], the Sensory evaluation in the assay listed under Homo sapiens [7] came to 81; in the assay listed under Homo sapiens [11], 16; in the assay filed under Homo sapiens [12] it was 3. In the assay listed under Homo sapiens [8], the Ip is recorded as 1.2. The Pm in the assay listed under Homo sapiens [9] is recorded as 860. Besides, in the assay filed under Homo sapiens [10], the Pw is on record as 480.
Regarding `OC[C@H]1O[C@@](CO)(O[C@H]2O[C@H](CO)[C@@H](O)[C@H](O)[C@H]2O)[C@@H](O)[C@@H]1O` [SUCROSE], the Pw in the assay listed under Homo sapiens [13] is 1. Moreover, the Pm in the assay listed under Homo sapiens [14] is on record as 1. Further, the results for the Sensory evaluation in the assay filed under Homo sapiens [15], in the assay filed under Homo sapiens [17] and in the assay filed under Homo sapiens [18] were 0, 0 and 100, respectively. The same compound displayed an Ip in the assay listed under Homo sapiens [16] of 1.
